Screens: PubChem BioAssay, The Scripps Research Institute Molecular Screening Center
Compounds with a hit are over-represented: about 2% of the library has one in this group of screens.
MBD2 inh = inhibitors of MBD2 binding to methylated DNA, primary screen, biochemical, TR-FRET, DNA-binding domain, human. Methyl-CpG-binding domain protein 2 (Homo sapiens), Q9UBB5. MBD2 binding to methylated oligonucleotide. inhibition, % at 4.4 µM. hit rate 0.31% among 370,000. AID 686964, 2013; in the data active = inhibition above about 13%
Target sequence (Q9UBB5 whole entry, looked up, the tested form may be a part): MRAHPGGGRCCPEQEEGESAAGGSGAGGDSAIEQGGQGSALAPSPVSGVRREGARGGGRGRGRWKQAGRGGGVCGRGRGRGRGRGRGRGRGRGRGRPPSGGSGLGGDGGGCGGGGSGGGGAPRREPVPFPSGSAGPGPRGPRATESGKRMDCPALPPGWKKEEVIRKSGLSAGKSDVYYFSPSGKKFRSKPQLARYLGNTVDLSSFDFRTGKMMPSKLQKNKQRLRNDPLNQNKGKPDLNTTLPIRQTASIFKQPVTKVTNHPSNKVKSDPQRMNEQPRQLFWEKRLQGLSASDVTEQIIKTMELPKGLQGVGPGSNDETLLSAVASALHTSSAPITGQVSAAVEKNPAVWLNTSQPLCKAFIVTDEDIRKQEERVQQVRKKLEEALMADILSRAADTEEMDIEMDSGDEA
ARFGAP1 inhibitor = inhibitors of rat ARFGAP1 GAP activity, primary screen, biochemical, fluorescence polarization, GDP tracer. hit rate 0.26% among 360,000. inhibition, % at 16.5 µM. Arfgap1-stimulated ARF1 GTP hydrolysis, GDP FP detection;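 active = inhibition above a per-plate limit, mean inhibition of low control wells plus 3 SD, cut at about 25% in these data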
Target sequence (Q62848 1-136 limits assumed): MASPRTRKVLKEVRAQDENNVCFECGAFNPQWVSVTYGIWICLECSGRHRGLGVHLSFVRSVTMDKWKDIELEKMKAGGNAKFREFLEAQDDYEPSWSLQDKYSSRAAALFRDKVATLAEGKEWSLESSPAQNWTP
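Material – truncated rat Arfgap1 GAP domain · Buffer or medium – HEPES-based buffer, pH 7.5 · Reagent – human ARF1(Δ1-17)-GTP substrate · Dosing – 16.5 µM single point, 1.26% DMSO · Schedule – GTP hydrolysis reaction 2 h at 25 °C · Technique – GDP detection by fluorescence polarization · Benchmarks – No-Arfgap1 wells (100%) versus DMSO full-reaction wells (0%) · Repeats – single replicate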
ASAP1 GAP inh = inhibitors of human ASAP1 ArfGAP activity, primary screen, biochemical, fluorescence polarization. Arf-GAP with SH3 domain, ANK repeat and PH domain-containing protein 1 (Homo sapiens), …. ASAP1-stimulated ARF1 GTP hydrolysis, GDP FP detection. inhibition, % at 16.5 µM. hit rate 0.19% among 360,000. AID 624377, 2012; in the data active = inhibition above about 25%
LEDGF integ inh = blockers of LEDGF/p75-dependent integrase strand transfer – biochemical, TR-FRET, high throughput, primary screen | TR-FRET IN-LEDGF/p75 DNA integration, Eu/Cy5 | inhibition, % at 3.7 µM | hit rate 0.64% among 370,000 | AID 743269, 2014;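 active = inhibition above the screen-wide mean plus 3 SD, cut at about 13% in these data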;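 note: signal is the Cy5 over europium emission ratio at 671 and 618 nm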
TCR-CD3 inh = inhibitors of human TCR-CD3 interaction, primary screen, biochemical, fluorescence, TAMRA-labeled TCR probe. T-cell receptor (TCR). inhibition, % at 9.4 µM. hit rate 0.37% among 360,000. AID 651800, 2012; in the data active = inhibition above about 19%;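 note: recombinant mutant TCR 2C K166C tagged with TAMRA read by polarization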
UHRF1 MBD2 ctr = UHRF1 methylated DNA binding inhibitors, primary screen, counter-screen for MBD2 inhibitor project, biochemical, TR-FRET, human UHRF1, single concentration | inhibition, % at 4.4 µM | AID 687016, 2013 | E3 ubiquitin-protein ligase UHRF1 (Homo sapiens), Q96T88 | hit rate 0.75% among 370,000 | UHRF1 binding to methylated oligo; in the data active = inhibition above about 21%;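 note: UHRF1 SRA domain binding a hemimethylated CpG hairpin DNA probe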
Numbers stand for hits.

What do the screens show for `Cc1coc(C)c1C(=O)Nc1ccc2ccccc2c1`?
MBD2 inh: inactive; ARFGAP1 inhibitor: inactive; ASAP1 GAP inh: inactive; LEDGF integ inh: inactive; TCR-CD3 inh: inactive; UHRF1 MBD2 ctr: inactive

Results for CN1C2=N[C@H](c3ccc(Br)cc3)CC(=O)N2/C(=C\c2ccccc2)[C@@H]1c1ccccc1 ?
MBD2 inh: inactive; LEDGF integ inh: inactive; UHRF1 MBD2 ctr: inactive

How did CC1CCC2(CCC(=O)N2C[C@@H](O)c2ccccc2)CC1 (some centres not stated) do in these assays?
MBD2 inh: inactive; LEDGF integ inh: inactive; UHRF1 MBD2 ctr: inactive

What do the screens show for `O=C(CSc1n[nH]c(=O)[nH]c1=O)Nc1ccc2c(c1)C(=O)c1ccccc1C2=O`?
MBD2 inh: inactive; ARFGAP1 inhibitor: inactive; ASAP1 GAP inh: inactive; LEDGF integ inh: inactive; TCR-CD3 inh: inactive; UHRF1 MBD2 ctr: inactive

Results for COC(=O)C1CN(Cc2cn(CCOC(C)=O)nn2)CCS(=O)(=O)N1Cc1ccccc1 (configuration not stated) ?
MBD2 inh: inactive; LEDGF integ inh: inactive; UHRF1 MBD2 ctr: inactive

How did COc1ccc(CN2CCNC(=O)C2CC(=O)N(C)CC2CCOCC2)cc1C (configuration not stated) do in these assays?
MBD2 inh: inactive; ARFGAP1 inhibitor: inactive; ASAP1 GAP inh: inactive; LEDGF integ inh: inactive; TCR-CD3 inh: inactive; UHRF1 MBD2 ctr: 31

Results for O=C(NCCCCc1ccccc1)c1cccc(NC(=O)c2ccccc2)c1 ?
MBD2 inh: inactive; ARFGAP1 inhibitor: inactive; ASAP1 GAP inh: inactive; LEDGF integ inh: inactive; TCR-CD3 inh: inactive; UHRF1 MBD2 ctr: inactive

What do the screens show for `COc1cc(Cl)c(C)cc1NC(=O)COc1ccc(C)nc1[N+](=O)[O-]`?
MBD2 inh: inactive; ARFGAP1 inhibitor: inactive; ASAP1 GAP inh: inactive; LEDGF integ inh: inactive; TCR-CD3 inh: inactive; UHRF1 MBD2 ctr: inactive

How did Cc1ccc(Nc2nc(N)c3ccccc3n2)cc1Cl do in these assays?
MBD2 inh: inactive; ARFGAP1 inhibitor: inactive; ASAP1 GAP inh: inactive; LEDGF integ inh: inactive; TCR-CD3 inh: inactive; UHRF1 MBD2 ctr: 38

What do the screens show for `O=C(c1cccc(C(F)(F)F)c1)c1c[nH]c(C(=O)NCC2CCCO2)c1` (configuration not stated)?
MBD2 inh: inactive; ARFGAP1 inhibitor: inactive; ASAP1 GAP inh: inactive; LEDGF integ inh: inactive; TCR-CD3 inh: inactive; UHRF1 MBD2 ctr: 24

Results for Cc1ccc(C)c(S(=O)(=O)Nc2ccc3oc(C)c(C(=O)O)c3c2)c1 ?
MBD2 inh: inactive; ARFGAP1 inhibitor: inactive; ASAP1 GAP inh: inactive; LEDGF integ inh: inactive; TCR-CD3 inh: inactive; UHRF1 MBD2 ctr: 24

How did CC(C)N1CCC(C)(C(=O)Nc2cccc(Oc3ccccc3)c2)C1 (configuration not stated) do in these assays?
MBD2 inh: inactive; ARFGAP1 inhibitor: inactive; ASAP1 GAP inh: inactive; LEDGF integ inh: inactive; TCR-CD3 inh: inactive; UHRF1 MBD2 ctr: 30.7

Results for Cc1ccc(-c2nc3c4ccccc4ccn3c2Cc2ccccc2)cc1 ?
MBD2 inh: inactive; ARFGAP1 inhibitor: inactive; ASAP1 GAP inh: inactive; LEDGF integ inh: inactive; TCR-CD3 inh: inactive; UHRF1 MBD2 ctr: 21

Results for O=C1/C(=C/c2cccnc2)CC/C1=C\c1cccnc1 ?
MBD2 inh: inactive; ARFGAP1 inhibitor: inactive; ASAP1 GAP inh: inactive; LEDGF integ inh: inactive; TCR-CD3 inh: inactive; UHRF1 MBD2 ctr: 40

Results for COc1ccccc1NC(=O)COC(=O)c1ccc2ccccc2n1 ?
MBD2 inh: inactive; ARFGAP1 inhibitor: inactive; ASAP1 GAP inh: inactive; LEDGF integ inh: inactive; TCR-CD3 inh: inactive; UHRF1 MBD2 ctr: inactive

What do the screens show for `CCOC(=O)CN1C(=O)/C(=C/c2c(F)cccc2Cl)Oc2ccccc21`?
MBD2 inh: inactive; ARFGAP1 inhibitor: inactive; ASAP1 GAP inh: inactive; LEDGF integ inh: inactive; TCR-CD3 inh: inactive; UHRF1 MBD2 ctr: inactive

What do the screens show for `CCOC(=O)N1Cc2cc3ccccc3nc2C1`?
MBD2 inh: inactive; ARFGAP1 inhibitor: inactive; ASAP1 GAP inh: inactive; LEDGF integ inh: inactive; TCR-CD3 inh: inactive; UHRF1 MBD2 ctr: inactive

What do the screens show for `COc1ccccc1NC(=S)NC(=O)c1c(-c2ccccc2Cl)noc1C`?
MBD2 inh: inactive; ARFGAP1 inhibitor: inactive; ASAP1 GAP inh: inactive; LEDGF integ inh: inactive; TCR-CD3 inh: inactive; UHRF1 MBD2 ctr: 24

How did CC(C)COc1ccc(C(=O)N/N=C/c2ccoc2)cc1 do in these assays?
MBD2 inh: inactive; ARFGAP1 inhibitor: inactive; ASAP1 GAP inh: inactive; LEDGF integ inh: inactive; TCR-CD3 inh: inactive; UHRF1 MBD2 ctr: 30

Results for CN(C)N(C(=O)c1cc(-c2cccs2)nn1-c1ccccc1)C1CCS(=O)(=O)C1 (configuration not stated) ?
MBD2 inh: inactive; ARFGAP1 inhibitor: inactive; ASAP1 GAP inh: inactive; LEDGF integ inh: inactive; TCR-CD3 inh: inactive; UHRF1 MBD2 ctr: inactive

Results for CCN(C[C@H]1N[C@@](C)(C(=O)OC)[C@H]2C(=O)N(C)C(=O)[C@@H]12)S(=O)(=O)c1ccccc1 ?
MBD2 inh: inactive; ARFGAP1 inhibitor: inactive; ASAP1 GAP inh: inactive; LEDGF integ inh: inactive; TCR-CD3 inh: inactive; UHRF1 MBD2 ctr: inactive

How did COc1ccccc1NC(=S)NNC(=O)c1ccncc1 do in these assays?
MBD2 inh: inactive; ARFGAP1 inhibitor: inactive; ASAP1 GAP inh: inactive; LEDGF integ inh: inactive; TCR-CD3 inh: inactive; UHRF1 MBD2 ctr: 23

Results for Cn1ccnc1C(=O)c1cc(SCC(=O)NCc2ccccc2)nc2ccccc12 ?
MBD2 inh: inactive; ARFGAP1 inhibitor: inactive; ASAP1 GAP inh: inactive; LEDGF integ inh: inactive; TCR-CD3 inh: inactive; UHRF1 MBD2 ctr: 26

What do the screens show for `COC(=O)c1sc2nc3c(cc2c1N)CCCC3`?
MBD2 inh: inactive; ARFGAP1 inhibitor: inactive; ASAP1 GAP inh: inactive; LEDGF integ inh: inactive; TCR-CD3 inh: inactive; UHRF1 MBD2 ctr: inactive

What do the screens show for `O=C(Nc1cc(Cl)ccc1N1CCOCC1)c1cccnc1Cl`?
MBD2 inh: inactive; ARFGAP1 inhibitor: inactive; ASAP1 GAP inh: inactive; LEDGF integ inh: inactive; TCR-CD3 inh: inactive; UHRF1 MBD2 ctr: inactive

How did c1ccc(CCNc2nc3ccccc3s2)cc1 do in these assays?
MBD2 inh: inactive; ARFGAP1 inhibitor: inactive; ASAP1 GAP inh: inactive; LEDGF integ inh: inactive; TCR-CD3 inh: inactive; UHRF1 MBD2 ctr: 21

Results for O=C(CC1C(=O)NCCN1Cc1c(F)cccc1Cl)NCCc1ccccn1 (configuration not stated) ?
MBD2 inh: inactive; ARFGAP1 inhibitor: inactive; ASAP1 GAP inh: inactive; LEDGF integ inh: inactive; TCR-CD3 inh: inactive; UHRF1 MBD2 ctr: 25.7
